# Source: PubChem BioAssay
# Compounds with a hit are over-represented: about 5.3% of the library has one in this group of screens.
# Beta apoptosis: inhibitors of cytokine-induced beta cell apoptosis, primary screen, luminescence; INS-1E cytokine-induced death, ATP luminescence, 48 h; percent of positive-control rescue, neutral wells zero; protection from apoptosis, % (concentration not given with the values); 300,000 compounds, 0.8% hits; AID 435005, 2010;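 active means Every replicate reaches about 75%, or at least half do and their mean reaches it too, limit read from the data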;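 further: higher means more ATP so stronger rescue from cytokine killing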
# Mdm2 MdmX PPI: inhibitors of human Mdm2-MdmX association, primary screen, cell-based, luminescence, split luciferase, SaOS-2, uHTS; AID 485346, 2010; Protein Mdm4 (Homo sapiens) + E3 ubiquitin-protein ligase Mdm2 (Homo sapiens), …; inhibition, % at 8 µM; 330,000 compounds, 3% hits; SaOS-2 split-luciferase Mdm2/MdmX complementation;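 active means inhibition of at least 50% at 8 µM in the primary screen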
# Calb FLC: C. albicans growth inhibition with fluconazole, primary screen, CaCi-2 strain, Alamar Blue fluorescence; C. albicans CaCi-2 (fluconazole-resistant clinical isolate) + fluconazole, 48 h; growth inhibition, % (test concentration not listed); 300,000 compounds, 0.57% hits;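 active means growth inhibition above about 58% in most replicates, limit read from the data, passing the limit was not always enough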;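 further: all wells also contain fluconazole at 8 µg/ml as a sub-toxic cotreatment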
# CSC inhib: cancer stem cell viability inhibitors, primary screen, luminescence. cancer stem cell-like cells viability. inhibition, % at 7.5 µM. 300,000 compounds, 1.1% hits. AID 2717, 2010; in the data active means inhibition above about 75%; tested in HMLE shEcad cells
# T cruzi inh: inhibitors of intracellular T. cruzi growth, primary screen, luminescence, NIH3T3 host cells; AID 1885, 2009; inhibition, % (concentration not given with the values); T. cruzi beta-gal in NIH3T3, 90 h; 300,000 compounds, 1.4% hits;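 active means mean inhibition across valid replicates above about 55%, limit read from the data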;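 further: signal also drops with host cell toxicity which is not excluded here; higher percent means less beta-gal luminescence so fewer parasites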
#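 Assay system: NIH/3T3 fibroblasts plus reporter T. cruzi. Amount: NIH/3T3 cells, 5,000 per well. Buffer or medium: DMEM, 2% fetal bovine serum. Doses: compound pinned at 50 nL/well, DMSO. Schedule: ≥90 h infection period, 3 h prior cell attachment. Signal: luminescent β-galactosidase signal after 60 min lysis. Read-out: parasite load inhibition, %.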
# NALP3 yeast inh: NALP3 inflammasome inhibitors in reconstituted yeast, primary screen, luminescence, uHTS | Yeast reconstituted NLRP3/ASC/caspase-1, beta-gal luminescence, 24 h | inhibition, % at 10 µM | 330,000 compounds, 0.39% hits;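 active means inhibition of 50% or more; inactive means inhibition below 50%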
# NALP3 confirm: NALP3 inhibitors retested in yeast, confirmation, luminescence, single concentration. shares compounds with NALP3 yeast inh. yeast expressing human NALP3. inhibition, % at 10 µM. 1,300 compounds, 81% hits; in the data active means inhibition above about 48%
# Casp1 ASC ctr: CASP1-PYCARD signaling inhibition in yeast, confirmatory test, counterassay for NLRP3 inhibitor program, one-dose; shares compounds with NALP3 yeast inh; yeast expressing Caspase-1-ASC, luminescence counter screen; inhibition, % at 10 µM; 1,000 compounds, 66% hits
# NALP3 yeast rt: NALP3 inhibitors in yeast, repeat test, confirmation, luminescence, single concentration, retest. shares compounds with NALP3 yeast inh. yeast expressing human NALP3, luminescence read-out. inhibition, % at 10 µM. 1,000 compounds, 53% hits. AID 488794, 2010
# Hits are given with their value; - = inactive; . = no result given. Unless noted, no stated cut-off is given here; in the data, active means inhibition above about 50%; inactive means the rest.
SMILES,Beta apoptosis,Mdm2 MdmX PPI,Calb FLC,CSC inhib,T cruzi inh,NALP3 yeast inh,NALP3 confirm,others
COc1cc(OC)c(OC)cc1CNCCc1ccc2c(c1)OCO2,.,-,-,-,-,-,.,
C[C@]12CCC3C(CC[C@H]4C[C@@H](O)CC[C@]34C)C1C[C@@H](Br)[C@H]2O (stereo not given in full),-,-,.,-,.,58,50,
O=c1[nH]c(=O)n(-c2cccc3ccccc23)c(O)c1/C=N/N1CCCCCC1,-,-,-,-,-,-,.,
CC(=O)O[C@H]1C[C@@H]2CC[C@@H]3[C@H](CC[C@]4(C)C(=O)CC[C@@H]34)[C@@]2(C)C[C@@H]1OC(C)=O,-,-,.,-,.,-,.,
Oc1ccccc1-[n+]1c(-c2ccccc2)cc(-c2ccccc2)cc1-c1ccccc1,-,-,-,-,-,-,.,
CCCCOc1ccc(CN2CCN(CCO)CC2)cc1,-,-,-,-,-,-,.,
C=CCn1cc(C=C2C(=O)NC(=O)NC2=O)c2ccccc21,-,-,-,-,-,-,.,
C[C@H]1CC2C3CC=C4C[C@@H](O)CC[C@]4(C)C3CC[C@]2(C)[C@H]1O (stereo not given in full),-,-,.,-,.,54,-,
C[C@]12CC[C@H](N)CC1=CCC1C2CC[C@@]2(C)C1CC[C@@H]2O (stereo not given in full),-,-,.,-,.,56,56,
C[C@@H]1CC2C3CC=C4C[C@@H](O)CC[C@]4(C)C3CC[C@]2(C)[C@H]1O (stereo not given in full),-,-,.,-,.,57,-,
O=C(O)c1ccc(-[n+]2c(-c3ccccc3)cc(-c3ccccc3)cc2-c2ccccc2)cc1,-,-,-,-,-,-,.,
CCCCCCOc1ccc(CN2CCN(CCO)CC2)cc1,-,-,-,83,-,-,.,
CCc1ccc(NC2=NCCCS2)cc1,-,-,-,-,-,-,.,
CC(=O)C1CCC2C3CCC4CC(O)CCC4(C)C3CCC12C (stereo not given),-,-,-,-,-,59,69,Casp1 ASC ctr=60;NALP3 yeast rt=58
Nc1ccccc1-[n+]1c(-c2ccccc2)cc(-c2ccccc2)cc1-c1ccccc1,-,-,87,-,61,-,.,
C[C@]12CCC3C(CC[C@H]4C[C@@H](O)CC[C@]34C)C1CCC2=O (stereo not given in full),-,-,.,-,.,64,66,Casp1 ASC ctr=63;NALP3 yeast rt=-
C=C1C2C[C@@]3([C@@H]1O)[C@@H](C[C@@H]2O)[C@@]12C4[C@@H]3C[C@@H]1[C@@](C)(CC[C@@H]2O)CN4CC,-,-,.,-,.,-,.,
C[C@]12CCC(=O)C=C1CCC1C2CC[C@@]2(C)C1CC[C@@H]2O (stereo not given in full),-,-,.,-,.,53,60,
FC(F)(F)c1ccc2c(c1)ncn2C1CCN(Cc2nnnn2C2CCCCC2)CC1,-,-,-,-,-,-,.,
N#CC(C#N)=C(C#N)c1ccc(Nc2ccccc2)cc1,.,-,-,93,-,-,.,
C[C@]12CC[C@H]3C(CCC4(O)CC(O)CC[C@]34C=O)C1=CC[C@H]2c1ccc(=O)oc1 (stereo not given in full),-,-,-,78,-,-,.,
C/C(=N\Nc1ccccc1)c1c(O)n(C)c(=O)n(C)c1=O,-,-,-,91,-,-,.,
CC(C)n1c(O)c(C=NCc2cccnc2)c(=O)[nH]c1=S,-,-,-,-,-,-,.,
Cc1ccc(CN2CCN(Cc3ccccc3)CC2)cc1,-,-,-,-,59,-,.,
Cc1ncc(CN2CCCC(C(=O)c3sccc3C)C2)s1 (stereo not given),-,-,-,-,-,-,.,
SMILES,Beta apoptosis,Mdm2 MdmX PPI,Calb FLC,CSC inhib,T cruzi inh,NALP3 yeast inh,NALP3 confirm,others
COc1ccc(C(=O)C2CCCN(C3CSCCSC3)C2)c(OC)c1 (stereo not given),-,-,-,78,-,-,.,
CC(=NCCCn1ccnc1)c1c(O)n(-c2ccccc2)c(=O)[nH]c1=O,.,-,-,-,-,-,.,
Clc1ccc(COC(Cn2ccnc2)c2ccc(Cl)cc2Cl)cc1 (stereo not given),-,-,.,-,-,-,.,
CCCC/C(C)=C/[C@@H](NP(=O)(c1ccccc1)c1ccccc1)c1ccccc1,-,-,-,114,-,-,.,
CNCC(O)c1cccc(OC(=O)c2ccccc2C)c1 (stereo not given),-,-,-,-,.,-,.,
CC12CCC3C(CC=C4CC(O)CCC43C)C1C/C(=C\N1CCCC1)C2=O (stereo not given),.,-,-,.,-,59,-,
C/C(=N\Nc1ccccc1)c1c(O)n(-c2ccccc2)c(=O)[nH]c1=O,-,-,-,75,.,-,.,
C[C@]12CCC(=O)C[C@H]1CC[C@@H]1[C@@H]2CC[C@]2(C)[C@@H](O)CC[C@@H]12,-,-,.,-,.,59,73,
C[C@]12CCC(=O)C=C1C=CC1C2CC[C@]2(C)C(=O)CCC12 (stereo not given in full),-,-,.,-,.,50,57,
O=C1CC2OCC=C3CN4CCC56c7cc([N+](=O)[O-])ccc7N1C5C2C3CC46 (stereo not given),-,-,-,-,-,-,.,
COC(=O)C1=C(c2cccc(OC)c2OC)C[C@@H]2CC[C@H]1N2C(=O)NCC1CC1,-,-,-,-,-,-,.,
C[C@]12CCC3C(CC[C@H]4C[C@@H](O)CC[C@]34C)[C@H]1C=CC2=O (stereo not given in full),-,-,.,-,.,55,60,
O=C(COC(=O)Cc1ccccc1)NCCNC(=O)COC(=O)Cc1ccccc1,-,-,-,-,-,-,.,
